Results on three compounds are retold here after article PMC7703390 (Journal of Pharmaceutical and Biomedical Analysis, 2020).

The target in series [1] is human serum albumin (HSA) (Homo sapiens, UniProt P02768). Kind of series: Binding of nucleotides to human serum albumin by native ESI-FT-ICR MS. Summed up: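 Commercial HSA buffer-exchanged five times into 10 mM NH4Ac (pH 6.0) on a 30k membrane filter. Purified HSA (3 μM) mixed with varying nucleotide concentrations in 10 mM NH4Ac and infused at 5 μL∙min−1 in native positive-mode ESI-FT-ICR MS, m/z 1000–5000, 200 scans combined. Free HSA to complex intensity ratios taken from deconvoluted 17+ to 19+ charge states; KD by nonlinear regression.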

The nature of series [2]: Degradation in liver homogenate on ice and at room temperature. Type of series: in vitro ADME, mouse. Particulars: both on ice and at room temperature; Fig. 4a.

Chain of human serum albumin (HSA) (P02768 25-609): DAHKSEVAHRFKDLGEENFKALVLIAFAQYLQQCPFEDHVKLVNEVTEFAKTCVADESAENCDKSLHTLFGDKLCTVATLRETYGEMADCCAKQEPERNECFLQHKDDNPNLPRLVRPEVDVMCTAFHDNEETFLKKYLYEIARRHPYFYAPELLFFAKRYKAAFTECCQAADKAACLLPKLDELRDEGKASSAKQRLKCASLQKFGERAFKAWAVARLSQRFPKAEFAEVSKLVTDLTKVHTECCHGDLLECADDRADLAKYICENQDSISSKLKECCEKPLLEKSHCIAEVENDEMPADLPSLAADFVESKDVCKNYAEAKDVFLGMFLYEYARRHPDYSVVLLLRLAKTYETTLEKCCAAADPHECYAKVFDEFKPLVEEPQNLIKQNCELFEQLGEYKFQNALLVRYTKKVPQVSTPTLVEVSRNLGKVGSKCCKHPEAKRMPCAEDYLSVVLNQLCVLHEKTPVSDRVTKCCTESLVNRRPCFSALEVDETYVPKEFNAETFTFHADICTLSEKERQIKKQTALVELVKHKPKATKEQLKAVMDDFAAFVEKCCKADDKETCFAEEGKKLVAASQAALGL

For `Nc1ncnc2c1ncn2[C@@H]1O[C@H](COP(=O)(O)OP(=O)(O)OP(=O)(O)O)[C@@H](O)[C@H]1O` [ATP, Adenosine triphosphate], the Kd (in general, the free concentration of one partner at which half of the binding sites on the other are occupied at equilibrium, for simple one-to-one binding) in series [1] is 0.471 ± 0.0238 µM. For the compound `CCC(CC)COC(=O)[C@H](C)N[P@](=O)(OC[C@H]1O[C@@](C#N)(c2ccc3c(N)ncnn23)[C@H](O)[C@@H]1O)Oc1ccccc1` [RDV, Remdesivir], the “degradation in bio-sample without stabilizer” value in series [2] is recorded as “almost completely degraded in 5 min”. On to `O=c1ccn([C@@H]2O[C@H](COP(=O)(O)OP(=O)(O)OP(=O)(O)O)[C@@H](O)[C@H]2O)c(=O)[nH]1` [UTP, uridine triphosphate], for which the affinity in series [1], expressed as Kd, was 6.79 ± 0.333 µM.
